Converted amounts (≈) assume the structure as drawn.
How the values were obtained:
Assay type in all cases: functional
[1] = system: Radical scavenging activity; experiment: Antioxidant activity assessed as DPPH free radical scavenging activity at 40 ug/mL after 20 min by UV-Vis spectrophotometric analysis
How it was run: (§1)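 DPPH radical scavenging: samples were held at room temperature for 20 min in the dark, and absorbance was read at 517 nm. The control contained DMSO without compound, and methanol was used for baseline correction. Scavenging percentage was calculated from the absorbances.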

[2] = system: Radical scavenging activity; experiment: Antioxidant activity assessed as DPPH free radical scavenging activity at 300 ug/mL after 20 min by UV-Vis spectrophotometric analysis; how it was run: as §1
Bacillus thuringiensis = experiment: Antibacterial activity against Bacillus thuringiensis MTCC 6941 assessed as growth inhibition at 100 ug/disk after 24 hr by disk diffusion method; conditions: MTCC 6941, 24 h, read-out: DIZ
How it was run: (§2)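 Disk diffusion on nutrient agar. Strains kept on NA slants at 37 °C and subcultured in nutrient broth before testing. A log-phase culture was spread on solidified medium, and sterile disks were loaded with compound from DMSO stock. DMSO served as control, with commercial antibiotics for reference. Plates ran 24 h at 37 °C, and inhibition zones (mm) were read in quadruplicate.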

Athelia rolfsii = experiment: Antifungal activity against Athelia rolfsii ITCC 6181 by food poisoning method; conditions: Agroathelia rolfsii
How it was run: (§3)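 Poisoned food technique on PDA at several concentrations. A 5 mm mycelial plug from the growing edge of a 2-week-old colony was placed inoculum-side down at the plate centre. Plates incubated at 27 °C until control growth was nearly complete. Colony diameter measured, percent inhibition calculated against control, LC50 derived. Four replicates per treatment.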

Dickeya chrysanthemi = experiment: Antibacterial activity against Erwinia chrysanthemi ITCC B-40 assessed as as growth inhibition at 100 ug/disk after 24 hr by disk diffusion method; conditions: ITCC B-40, 24 h, read-out: DIZ; how it was run: as §2
[3] = system: Radical scavenging activity; experiment: Antioxidant activity assessed as DPPH free radical scavenging activity at 200 ug/mL after 20 min by UV-Vis spectrophotometric analysis; how it was run: as §1
[4] = system: Radical scavenging activity; experiment: Antioxidant activity assessed as DPPH free radical scavenging activity at 400 ug/mL after 20 min by UV-Vis spectrophotometric analysis; how it was run: as §1
Klebsiella pneumoniae = experiment: Antibacterial activity against Klebsiella pneumoniae MTCC 7028 assessed as growth inhibition at 100 ug/disk after 24 hr by disk diffusion method; conditions: MTCC 7028, 24 h, read-out: DIZ; how it was run: as §2
[5] = system: Radical scavenging activity; experiment: Antioxidant activity assessed as DPPH free radical scavenging activity at 60 ug/mL after 20 min by UV-Vis spectrophotometric analysis; how it was run: as §1
[6] = system: Radical scavenging activity; experiment: Antioxidant activity assessed as DPPH free radical scavenging activity after 20 min by UV-Vis spectrophotometric analysis; parameters: concentration or dose not given beside the values; how it was run: as §1
Xanthomonas oryzae = experiment: Antibacterial activity against Xanthomonas oryzae ITCC B-47 assessed as as growth inhibition at 100 ug/disk after 24 hr by disk diffusion method; conditions: ITCC B-47, 24 h, read-out: DIZ
Staphylococcus aureus = experiment: Antibacterial activity against Staphylococcus aureus MTCC 3160 assessed as growth inhibition at 100 ug/disk after 24 hr by disk diffusion method; conditions: MTCC 3160, 24 h, read-out: DIZ; how it was run: as §2
[7] = system: Radical scavenging activity; experiment: Antioxidant activity assessed as DPPH free radical scavenging activity at 80 ug/mL after 20 min by UV-Vis spectrophotometric analysis; how it was run: as §1
[8] = system: Radical scavenging activity; experiment: Antioxidant activity assessed as DPPH free radical scavenging activity at 500 ug/mL after 20 min by UV-Vis spectrophotometric analysis; how it was run: as §1
Bacillus pumilus = experiment: Antibacterial activity against Bacillus pumilus MTCC 2466 assessed as growth inhibition at 100 ug/disk after 24 hr by disk diffusion method; conditions: MTCC 2466, 24 h, read-out: DIZ; how it was run: as §2
Rhizoctonia solani = experiment: Antifungal activity against Rhizoctonia solani ITCC 5563 by food poisoning method; how it was run: as §3
[9] = system: Radical scavenging activity; experiment: Antioxidant activity assessed as DPPH free radical scavenging activity at 20 ug/mL after 20 min by UV-Vis spectrophotometric analysis; how it was run: as §1
Pseudomonas aeruginosa = experiment: Antibacterial activity against Pseudomonas aeruginosa MTCC 2581 assessed as growth inhibition at 100 ug/disk after 24 hr by disk diffusion method; conditions: MTCC 2581, 24 h, read-out: DIZ; how it was run: as §2
[10] = system: Radical scavenging activity; experiment: Antioxidant activity assessed as DPPH free radical scavenging activity at 100 ug/mL after 20 min by UV-Vis spectrophotometric analysis; how it was run: as §1
[11] = system: Radical scavenging activity; experiment: Antioxidant activity assessed as DPPH free radical scavenging activity at 10 ug/mL after 20 min by UV-Vis spectrophotometric analysis; how it was run: as §1

Compound | Activity [1] [%] | Activity [2] [%] | zone of inhibition at 100 µg/disc (Bacillus thuringiensis) [mm] | LC50 (Athelia rolfsii) [µg/mL] | zone of inhibition at 100 µg/disc (Dickeya chrysanthemi) [mm] | Activity [3] [%] | Activity [4] [%] | zone of inhibition at 100 µg/disc (Klebsiella pneumoniae) [mm] | Activity [5] [%] | Activity [6] [%] | IC50 [6] [µg/mL] | zone of inhibition at 100 µg/disc (Xanthomonas oryzae) [mm] | zone of inhibition at 100 µg/disc (Staphylococcus aureus) [mm] | Activity [7] [%] | Activity [8] [%] | zone of inhibition at 100 µg/disc (Bacillus pumilus) [mm] | LC50 (Rhizoctonia solani) [µg/mL] | Activity [9] [%] | zone of inhibition at 100 µg/disc (Pseudomonas aeruginosa) [mm] | Activity [10] [%] | further results
Cc1ccc(C2=Cc3n[nH]c(O)c3C(c3ccc(C)cc3)C2)cc1 (stereo not given) | 18.2 | 80.5 | 0 | 876 (≈ 2770 µM) | 0 | 68.1 | 84.8 | 0 | 31.5 | 18.1 | 123.54 (≈ 390 µM) | 0 | 5 | 34.9 | 85.2 | 0 | 814 (≈ 2570 µM) | 4.4 | 10 | 40.3 | Activity [11]: 3.4%
COc1ccc(C2CC(c3ccc(OC)c(OC)c3)=Cc3n[nH]c(O)c32)cc1 (stereo not given) | 12.8 | 75.3 | 0 | 894 (≈ 2360 µM) | 0 | 58.8 | 82.6 | 0 | 26.3 | 12.8 | 146.68 (≈ 388 µM) | 0 | 0 | 31.1 | 82.6 | 0 | 611 (≈ 1610 µM) | 5.3 | 0 | 36.5 | Activity [11]: 3.5%
COc1ccc(C2CC(c3ccccc3)=Cc3n[nH]c(O)c32)cc1 (stereo not given) | 50.3 | 89.7 | 0 | 713 (≈ 2240 µM) | 0 | 91.8 | 88.9 | 0 | 79.7 | 50.2 | 29.62 (≈ 93 µM) | 0 | 0 | 88.4 | 90.2 | 0 | 718 (≈ 2260 µM) | 30.6 | 0 | 89 | Activity [11]: 16.8%
COc1cc(C2CC(c3ccccc3)=Cc3n[nH]c(O)c32)cc(OC)c1OC (stereo not given) | 67.1 | 91.2 | 0 | 1020 (≈ 2710 µM) | 0 | 92.3 | 90.5 | 0 | 86.4 | 67.1 | 22.28 (≈ 58.9 µM) | 0 | 0 | 90.7 | 90.8 | 0 | 917 (≈ 2420 µM) | 31.5 | 0 | 91.8 | Activity [11]: 18.1%
COc1ccc(C2CC(c3ccc4c(c3)OCO4)=Cc3n[nH]c(O)c32)cc1 (stereo not given) | 56.1 | 89.8 | 0 | 897 (≈ 2480 µM) | 0 | 91.9 | 89.9 | 0 | 84.2 | 56.1 | 25.2 (≈ 69.5 µM) | 0 | 0 | 89.5 | 90.1 | 0 | 643 (≈ 1770 µM) | 30.4 | 0 | 90.7 | Activity [11]: 19%
COc1ccc(C2CC(c3ccc(Cl)c(Cl)c3)=Cc3n[nH]c(O)c32)cc1 (stereo not given) | 48.6 | 90.7 | 0 | 1030 (≈ 2660 µM) | 0 | 91.5 | 91.3 | 0 | 86.1 | 48.5 | 40.98 (≈ 106 µM) | 0 | 0 | 90.4 | 91.3 | 0 | 776 (≈ 2000 µM) | 31 | 0 | 91.1 | Activity [11]: 17.6%
COc1ccc(C2CC(c3ccccc3)=Cc3n[nH]c(O)c32)cc1OC (stereo not given) | 69.9 | 91.9 | 0 | 817 (≈ 2340 µM) | 0 | 91.9 | 90.5 | 0 | 87.6 | 69.9 | 21.98 (≈ 63.1 µM) | 0 | 0 | 90.9 | 90.8 | 0 | 696 (≈ 2000 µM) | 30.2 | 5 | 91.8 | Activity [11]: 18.1%
Cc1ccc(C2CC(c3ccccc3)=Cc3n[nH]c(O)c32)cc1 (stereo not given) | 18.2 | 81.8 | 0 | 922 (≈ 3050 µM) | 0 | 69.9 | 85.7 | 0 | 35.1 | 18.2 | 106.62 (≈ 353 µM) | 0 | 5 | 36.4 | 85.7 | 0 | 745 (≈ 2460 µM) | 14.5 | 10 | 41.2 | Activity [11]: 9.2%
COc1ccc(C2CC(c3ccc(C)cc3)=Cc3n[nH]c(O)c32)cc1OC (stereo not given) | 62.6 | 91.6 | 0 | 939 (≈ 2590 µM) | 0 | 91.4 | 91.7 | 0 | 78.5 | 62.6 | 33.12 (≈ 91.4 µM) | 0 | 0 | 80.3 | 91 | 0 | 861 (≈ 2380 µM) | 25.9 | 0 | 81.8 | Activity [11]: 15%
COc1ccc(C2CC(c3ccc(Cl)cc3)=Cc3n[nH]c(O)c32)cc1 (stereo not given) | 43.2 | 89.7 | 0 | 941 (≈ 2670 µM) | 0 | 91.2 | 89.8 | 0 | 68.7 | 43.2 | 42.34 (≈ 120 µM) | 0 | 0 | 86.4 | 90 | 0 | 587 (≈ 1660 µM) | 21.7 | 0 | 89.9 | Activity [11]: 13.9%

— ChEMBL document CHEMBL3045565, “Microwave synthesis, characterization and bio-efficacy evaluation of novel chalcone based 6-carbethoxy-2-cyclohexen-1-one and 2H-indazol-3-ol derivatives” (Eur J Med Chem, 2013)
